Here are results for one compound from ChEMBL document CHEMBL3826935, “Synthesis and Pharmacology of (Pyridin-2-yl)methanol Derivatives as Novel and Selective Transient Receptor Potential Vanilloid 3 Antagonists” (J Med Chem, 2016).

The term fraction unbound denotes the share of the substance not bound to proteins or other matrix. A lower fraction unbound goes with little free substance. As usually defined, the IC50 is the concentration that gives 50% inhibition. In general, Kb refers to the affinity of an antagonist, worked out from how it opposes an agonist.

Molecules are shown by their SMILES.

Data set [1] in a line: Fraction unbound in human plasma. Type of data set: ADME, cell-free.
For data set [2], the system named is Liver microsome. The data set is described as follows: Drug metabolism in rat liver microsomes assessed as alcohol group oxidation after 1 hr by HPLC analysis. Format: ADME. The procedure, abridged: (§1)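 Compound incubated in rat liver microsomes for 1 h at 37 °C. Metabolite distribution analysed by HPLC; metabolite structures assigned by 1H NMR.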
For data set [3], the system named is Liver microsome. The data set is described as follows: Unbound intrinsic clearance in human liver microsomes after 5 hrs by LC-MS/MS analysis. Type of data set: ADME. The gist of the method: (§2)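 Microsomal stability run in an automated high-throughput plate format. Intrinsic clearance corrected for nonspecific microsomal binding using measured unbound fraction (fu,mic), reported as unbound Clint in L/h/kg.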
(In general: Liver microsomes are vesicles of endoplasmic reticulum, rich in cytochrome P450 enzymes.)

In data set [4] the target is T1, Transient receptor potential cation channel subfamily V member 3 (Homo sapiens, UniProt Q8NET8).
T1 sequence (Q8NET8 whole entry): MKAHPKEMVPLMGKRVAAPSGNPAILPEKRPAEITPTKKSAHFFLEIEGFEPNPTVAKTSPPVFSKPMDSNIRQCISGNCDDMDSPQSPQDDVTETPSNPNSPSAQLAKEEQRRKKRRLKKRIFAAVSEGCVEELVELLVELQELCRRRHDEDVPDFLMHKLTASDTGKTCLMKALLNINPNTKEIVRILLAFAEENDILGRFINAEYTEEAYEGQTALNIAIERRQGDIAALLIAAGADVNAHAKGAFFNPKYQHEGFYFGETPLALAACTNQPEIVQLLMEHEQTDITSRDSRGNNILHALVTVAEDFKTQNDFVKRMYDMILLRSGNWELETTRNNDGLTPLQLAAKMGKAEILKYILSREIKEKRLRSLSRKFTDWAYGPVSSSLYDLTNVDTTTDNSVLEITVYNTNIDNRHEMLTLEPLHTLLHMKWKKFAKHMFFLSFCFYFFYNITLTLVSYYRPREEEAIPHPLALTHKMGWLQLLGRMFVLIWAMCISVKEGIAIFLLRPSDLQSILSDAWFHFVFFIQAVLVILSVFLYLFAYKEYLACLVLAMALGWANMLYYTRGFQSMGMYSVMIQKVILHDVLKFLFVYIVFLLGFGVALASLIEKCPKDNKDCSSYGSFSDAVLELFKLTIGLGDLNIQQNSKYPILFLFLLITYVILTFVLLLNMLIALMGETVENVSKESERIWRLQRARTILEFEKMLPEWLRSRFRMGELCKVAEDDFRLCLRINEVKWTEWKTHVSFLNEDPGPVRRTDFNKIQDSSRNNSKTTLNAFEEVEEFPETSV
The data set is described as follows: (§3) Antagonist activity at human TRPV3 expressed in recombinant HEK293 cells assessed as inhibition of 2-APB induced calcium flux by FLIPR analysis. Format: cell-based. The procedure, abridged: (§4)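 HEK293 cells stably expressing human TRPV3 (I25V variant), plated the day before in DMEM + 10% FBS at 37 °C, 5% CO2. Calcium 4 dye loaded in Ca/Mg-free HEPES D-PBS pH 7.4 for 1–2 h at room temperature. Compound dilutions added with 3 min baseline, then 2-APB at 60 µM final; Ca2+ flux read 3 min on FLIPR. Kb from at least duplicates, averaged across independent runs.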
A general note: A change in cytosolic calcium serves as a functional read-out for many receptors and channels.

The target in data set [5] is T2, Transient receptor potential cation channel subfamily V member 3 (Homo sapiens) (UniProt Q8NET8).
T2 sequence (whole entry): T1 sequence (Q8NET8 whole entry)
Described as §3. Type of data set: cell-based. The procedure, abridged:
as §4

The subject of data set [6] is Liver microsome. The data set is described as follows: Unbound intrinsic clearance in rat liver microsomes after 5 hrs by LC-MS/MS analysis. Format: ADME. The gist of the method: as §2
For data set [7], the system named is Liver microsome. In words: Drug metabolism in rat liver microsomes assessed as cyclobutane ring oxidation after 1 hr by HPLC analysis. Format: ADME. The gist of the method:
as §1

For data set [8], the system named is Liver microsome. In words: Drug metabolism in rat liver microsomes assessed as aromatic ring oxidation after 1 hr by HPLC analysis. Format: ADME. The procedure, abridged: as §1

`O[C@H](c1ccccn1)C1(c2ccc(Cl)c(Cl)c2)CCC1` returned a fraction unbound in data set [1] of 0.007. Besides, the Drug metabolism entry in data set [2], in data set [7] and in data set [8] was “metabolite_detected” each time. Also, the figures for the CL free in data set [3] and in data set [6] were 683 mL/min/kg and 2520 mL/min/kg, respectively. The IC50 in data set [4] was determined as 160 nM. Further, the Kb in data set [5] stood at 80 nM.
